# The source made the active and inactive calls. No cut-off for these calls is given here.
# What was measured:
# [1] = biological target: Glutamate NMDA receptor; GRIN1/GRIN2B (Homo sapiens, UniProt Q05586+Q13224); assay: Inhibition of NMDA-evoked increased intracellular [Ca2+] in cells expressing NR1/NR2B receptor; type: cell-based
# [2] = biological target: Glutamate [NMDA] receptor; assay: Inhibition of [3H]-Ro-25-6981 binding to NMDA receptor; type: protein-complex assay
# Mus musculus [3] = assay: In vivo analgesic activity was tested using formalin test in mouse upon p.o. administration; type: functional; details: po
# Summary of the method: (§1)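 Mice were pretreated orally with the compound suspended in 5% Tween-80, then given formalin into the hindpaw. Licking was counted 20–25 min after the formalin injection. Percentage inhibition was calculated for each dose, and the dose giving a half-maximal effect (ED50) was determined.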
# Mus musculus [4] = assay: In vivo analgesic activity was tested using formalin test in mouse upon s.c. administration; type: functional; details: sc
# Mus musculus [5] = assay: In vivo analgesic activity was tested using formalin test in mouse upon p.o. administration; IA is inactive; type: functional, organism-based; summary of the method: as §1
# Mus musculus [6] = assay: In vivo analgesic activity was tested using formalin test in mouse upon i.p. administration; type: functional; details: ip
# Summary of the method: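 Mice were pretreated intraperitoneally before formalin injection into the hindpaw. Licking behaviour was counted 20–25 min after the formalin injection. Percentage inhibition was calculated per dose, and the ED50 (the dose producing a half-maximal effect) was derived.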
# Glutamate NMDA receptor; GRIN1/GRIN2B, sequence (Q13224 whole entry, other chains not shown): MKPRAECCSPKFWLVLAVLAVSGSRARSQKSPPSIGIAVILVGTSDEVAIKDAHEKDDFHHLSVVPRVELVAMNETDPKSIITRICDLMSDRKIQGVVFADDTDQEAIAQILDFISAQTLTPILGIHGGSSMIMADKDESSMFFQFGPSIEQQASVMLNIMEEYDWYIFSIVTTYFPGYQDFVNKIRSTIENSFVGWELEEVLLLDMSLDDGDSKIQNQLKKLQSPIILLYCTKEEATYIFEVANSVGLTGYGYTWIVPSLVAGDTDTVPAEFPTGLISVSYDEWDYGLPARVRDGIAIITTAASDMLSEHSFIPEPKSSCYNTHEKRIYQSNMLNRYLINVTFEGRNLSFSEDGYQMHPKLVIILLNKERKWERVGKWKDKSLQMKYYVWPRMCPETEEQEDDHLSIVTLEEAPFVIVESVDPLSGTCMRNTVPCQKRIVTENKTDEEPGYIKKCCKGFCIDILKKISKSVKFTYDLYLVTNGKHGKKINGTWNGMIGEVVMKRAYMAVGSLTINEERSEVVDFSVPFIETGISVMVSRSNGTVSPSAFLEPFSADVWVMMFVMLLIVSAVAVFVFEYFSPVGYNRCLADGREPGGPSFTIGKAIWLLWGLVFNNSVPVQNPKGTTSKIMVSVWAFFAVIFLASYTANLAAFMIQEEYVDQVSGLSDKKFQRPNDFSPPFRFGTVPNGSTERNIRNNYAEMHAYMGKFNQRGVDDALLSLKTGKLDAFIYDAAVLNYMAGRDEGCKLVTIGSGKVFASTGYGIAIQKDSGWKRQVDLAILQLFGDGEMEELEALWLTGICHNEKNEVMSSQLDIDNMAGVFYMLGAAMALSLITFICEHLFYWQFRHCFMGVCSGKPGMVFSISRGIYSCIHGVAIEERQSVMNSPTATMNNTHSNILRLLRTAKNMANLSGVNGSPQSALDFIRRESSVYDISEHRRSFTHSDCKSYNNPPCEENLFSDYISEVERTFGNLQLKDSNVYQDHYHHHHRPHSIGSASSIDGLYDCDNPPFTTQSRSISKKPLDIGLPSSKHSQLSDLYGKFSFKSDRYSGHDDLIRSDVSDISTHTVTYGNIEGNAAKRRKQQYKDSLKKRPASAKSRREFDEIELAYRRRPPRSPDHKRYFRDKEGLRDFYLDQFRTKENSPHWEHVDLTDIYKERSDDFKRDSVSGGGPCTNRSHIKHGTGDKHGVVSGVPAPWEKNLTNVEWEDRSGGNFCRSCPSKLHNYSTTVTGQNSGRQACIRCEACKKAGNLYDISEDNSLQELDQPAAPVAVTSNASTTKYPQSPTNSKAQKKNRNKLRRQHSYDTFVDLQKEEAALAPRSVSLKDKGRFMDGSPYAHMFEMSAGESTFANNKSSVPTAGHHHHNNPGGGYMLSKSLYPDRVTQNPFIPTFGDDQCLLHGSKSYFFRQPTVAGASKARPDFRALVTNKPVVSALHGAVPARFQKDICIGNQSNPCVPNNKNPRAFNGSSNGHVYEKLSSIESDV
IC50 [1],IC50 [2],SMILES,ED50 (Mus musculus [3]),ED50 (Mus musculus [4]),ED50 (Mus musculus [5]),ED50 (Mus musculus [6])
18 nM,17 nM,Cc1ccc(CC2CCN(C(=O)C(=O)Nc3ccc4c(c3)OCC(=O)N4)CC2)cc1,10 mg/kg,–,–,–
2 nM,5 nM,O=C(Nc1ccc2[nH]c(=O)[nH]c2c1)C(=O)N1CCC(Cc2ccc(F)cc2)CC1,> 20 mg/kg,–,–,–
29 nM,139 nM,O=C1Nc2ccc(NC(=O)C(=O)N3CCC(Cc4ccccc4)CC3)cc2CO1,< 0.1 mg/kg,–,–,–
8 nM,17 nM,Cc1ccc(OC2CCN(C(=O)C(=O)Nc3ccc4[nH]c(=O)sc4c3)CC2)cc1,0.2 mg/kg,–,–,–
9 nM,17 nM,O=C(Nc1ccc2[nH]c(=O)sc2c1)C(=O)N1CCC(Cc2ccccc2)CC1,0.4 mg/kg,–,–,–
4 nM,6 nM,O=C(Nc1ccc2[nH]c(=O)oc2c1)C(=O)N1CCC(Cc2ccc(F)cc2)CC1 [RADIPRODIL],7.7 mg/kg,–,–,–
3 nM,8 nM,O=C(Nc1ccc2[nH]c(=O)oc2c1)C(=O)N1CCC(Cc2ccccc2)CC1,0.9 mg/kg,–,–,–
15 nM,54 nM,Cc1ccc(CC2CCN(C(=O)C(=O)Nc3ccc4c(c3)CC(=O)N4)CC2)cc1,0.5 mg/kg,–,–,–

# More lines, now with the values behind:
SMILES,IC50 [1],IC50 [2],ED50 (Mus musculus [3]),ED50 (Mus musculus [4]),ED50 (Mus musculus [5]),ED50 (Mus musculus [6])
O=C(Nc1ccc(O)cc1)C(=O)N1CCC(Cc2ccccc2)CC1,31 nM,16 nM,9.4 mg/kg,–,–,–
O=C(c1cc2cc(O)ccc2[nH]1)N1CCC(Cc2ccccc2)CC1,42 nM,–,1.4 mg/kg,–,–,–
O=C(Nc1ccc2[nH]c(=O)[nH]c2c1)C(=O)N1CCC(Cc2ccccc2)CC1,6 nM,4 nM,14 mg/kg,–,–,–
C[C@@H]([C@@H](O)c1ccc(O)cc1)N1CCC(O)(c2ccccc2)CC1 [TRAXOPRODIL],–,–,> 20 mg/kg,> 20 mg/kg,–,–
O=C(Nc1ccc2[nH]c(=O)[nH]c2c1)C(=O)N1CCC(Oc2ccc(Cl)cc2)CC1,8 nM,26 nM,> 20 mg/kg,–,–,–
Cc1ccc(CC2(O)CCN(CCOc3ccc(O)cc3)CC2)cc1,5 nM,–,–,–,inactive,5.9 mg/kg
O=c1[nH]c2ccc([S+]([O-])CCN3CCC(Cc4ccc(F)cc4)CC3)cc2o1 (configuration not stated) [BESONPRODIL],–,–,2.4 mg/kg,–,–,–
C[C@@H](CN1CCC(Cc2ccccc2)CC1)[C@@H](O)c1ccc(O)cc1,–,–,–,–,inactive,5.1 mg/kg
O=C(CCN1CCC(Cc2ccc(F)cc2)CC1)c1ccc2nc(O)oc2c1,48 nM,8 nM,3.7 mg/kg,–,–,–
Cc1ccc(OC2CCN(C(=O)C(=O)Nc3ccc4nc(S)[nH]c4c3)CC2)cc1,10 nM,131 nM,> 20 mg/kg,–,–,–
O=C(Nc1ccc2[nH]c(=O)oc2c1)C(=O)N1CCC(Oc2ccc(Cl)cc2)CC1,7 nM,40 nM,4.4 mg/kg,–,–,–
